Measurements published in ChEMBL document CHEMBL1123858, “Synthesis and gastrointestinal pharmacology of a 3E,5Z diene analogue of misoprostol” (1987).

Tests used:
Canis familiaris [1] = assay: Tested for gastric antisecretory activity in histamine-stimulated gastric fistula dogs by intragastric administration; type: functional; conditions: Canis lupus familiaris, Stomach, po
Outline: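 Conscious adult female beagles (6–12 kg) with simple gastric fistulas, fasted 18 h. After a 30-min basal period, drug given intragastrically via dosing plug with cannula closed 30 min, then histamine infused at 15 µg kg-1 h-1. Juice collected every 30 min for 4 h and titrated with 0.1 N NaOH to pH 7.0. ED50 is 50% inhibition of 4-h total acid output, from three-dose curves.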

Canis familiaris [2] = species on record: Canis familiaris; assay: Activity ratio ED50 of diarrhea to ED50 of antisecretory in histamine -stimulated gastric fistula dogs; type: functional, Canis lupus familiaris, Stomach
Outline: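 Ratio of the 8-h rat diarrhea ED50 to the dog antisecretory ED50. Diarrhea: fasted (24 h) male Charles River rats (210–230 g; n = 6–12) given logarithmically graded oral doses and scored all-or-none hourly to 8 h, with ED50 from a maximum-likelihood logistic model. Antisecretory ED50: intragastric dosing in histamine-infused gastric fistula dogs, from 4-h acid output.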

Canis familiaris [3] = assay: Tested for relative antisecretory potency in histamine-stimulated gastric fistula dogs by intragastric administration; value ranges from (0.13-0.48); type: functional; conditions: Canis lupus familiaris, Stomach, po
Outline: (§1)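 Gastric fistula beagles given drug intragastrically, then histamine infused at 15 µg kg-1 h-1. Total acid output collected over 4 h by NaOH titration to pH 7.0, and percent inhibition curves built. Relative antisecretory potency and its limits were computed by bioassay statistical analysis of these dose-response data.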

Canis familiaris [4] = assay: Tested for gastric antisecretory activity in histamine-stimulated Heidenhain pouch dogs by intravenous administration; type: functional; conditions: Canis lupus familiaris, Stomach
Canis familiaris [5] = assay: Tested for relative antisecretory potency in histamine-stimulated gastric fistula dogs by intragastric administration; type: functional; conditions: Canis lupus familiaris, Stomach, po; outline: as §1
Canis familiaris [6] = assay: Tested for relative antisecretory potency in histamine-stimulated gastric fistula dogs by intragastric administration; value ranges from (0.53-1.76); type: functional; conditions: Canis lupus familiaris, Stomach, po; outline: as §1

CCCCC(C)(O)C/C=C/[C@H]1[C@H](O)CC(=O)[C@@H]1CCCCCCC(=O)OC (stereo not given in full) [MISOPROSTOL]
ED50 (Canis familiaris [1]): 0.28 µg/kg
Ratio (Canis familiaris [2]): 1364
relative potency (Canis familiaris [3]): 0.26

CCCCC(C)(O)C/C=C/[C@H]1[C@H](O)CC(=O)[C@@H]1CC#C/C=C/CC(=O)OC (stereo not given in full)
ED50 (Canis familiaris [4]): > 1 µg/kg

CCCCC(C)(O)C/C=C/[C@H]1[C@H](O)CC(=O)[C@@H]1C/C=C\C=C\CC(=O)OC (stereo not given in full)
relative potency (Canis familiaris [5]): 1
ED50 (Canis familiaris [1]): 0.08 µg/kg
Ratio (Canis familiaris [2]): 1638

CCCCC(C)(O)C/C=C/[C@H]1[C@H](O)CC(=O)[C@@H]1C/C=C\C=C/CC(=O)OC.CCCCC(C)(O)C/C=C/[C@H]1[C@H](O)CC(=O)[C@@H]1C/C=C\C=C\CC(=O)OC (mixture of isomers)
ED50 (Canis familiaris [1]): 0.08 µg/kg
relative potency (Canis familiaris [6]): 0.95
Ratio (Canis familiaris [2]): 8025
